According to publication PMC7078523 (Saudi Pharmaceutical Journal : SPJ, 2020):
Converted amounts (≈) assume the structure as drawn.

Key:
[1] = Phase solubility study of GRI with β-CD, NS2 and NS3; type: physicochemical; conditions: distilled water
In-vitro release study = type: physicochemical
In-vivo bioavailability = test: In-vivo bioavailability; set-up: species or system rats; conditions: male, albino, rat, plasma, po, 15 mg/kg
Outline: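 Fasted male albino rats (300±25 g), 7 per group, single oral 15 mg/kg as 1 ml aqueous suspension by feeding tube with 10 ml water. Orbital sinus blood into heparin at 0–48 h; plasma stored at -80 °C. Acetonitrile protein precipitation, propranolol internal standard, LC-MS/MS over 10–6000 ng/mL. Non-compartmental parameters per rat; AUC0-48 by log-linear trapezoidal rule, kel from terminal slope, t1/2 = 0.693/kel.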

[2] = cited from earlier work

| solubility [1] | GRI cumulative percent released/dissolved after 2 hrs (In-vitro release study; 0.1 N HCl (pH 1.2), 37 °C, 50 rpm) | GRI cumulative percent released/dissolved after 7 h (In-vitro release study; 2 h 0.1 N HCl then 5 hrs phosphate buffer pH 7.4) | Dissolution efficiency (%D.E.) (In-vitro release study; after 7 hrs) | Best fitted release kinetics model (In-vitro release study; highest correlation coefficient (R^2)) | AUC(0-t) (In-vivo bioavailability) | Cmax (In-vivo bioavailability) | Tmax (In-vivo bioavailability) | half-life (In-vivo bioavailability) | k el (In-vivo bioavailability) | Compound | Biopharmaceutics Classification System (BCS) class ([2]; ref Amidon et al., 1995) | log P (octanol/water) ([2]; ref Arida et al., 2007) | Aqueous solubility ([2]; physiological pH, ref Swaminathan et al., 2007) |
| --- | --- | --- | --- | --- | --- | --- | --- | --- | --- | --- | --- | --- | --- |
| ~35 µM (≈ 12.3 µg/mL) | 21.81 ± 0.07% | 27.43 ± 0.32% | 23.87% | Higuchi release kinetics model | 22500 ng·h/mL | 1810 ng/mL | 2 h | 20 h | 1.03e-05 s⁻¹ | COC1=CC(=O)C[C@@H](C)[C@]12Oc1c(Cl)c(OC)cc(OC)c1C2=O [GRI, Griseofulvin] | class II | 2.15 |  |
|  |  |  |  |  |  |  |  |  |  | CCC(C)n1ncn(-c2ccc(N3CCN(c4ccc(OCC5COC(Cn6cncn6)(c6ccc(Cl)cc6Cl)O5)cc4)CC3)cc2)c1=O (stereo not shown) [itraconazole] |  |  | about 1 ng mL^−1 |
